Reference: ChEMBL document CHEMBL2390884, “Design, synthesis and antiproliferative activity studies of novel 1,2,3-triazole-dithiocarbamate-urea hybrids” (Eur J Med Chem, 2013)
Calls of active or inactive are those of the source. No cut-off for these calls is given here.

Experiments:
[1] = system: MGC-803; assay: Cell cycle arrest in human MGC803 cells assessed as accumulation at G2/M phase at 1 uM after 12 hrs by propidium iodide staining-based flow cytometry; assay type: functional
Summary of the method: (§1)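 Exponentially growing MGC-803 cells (5×10^5) treated at 0, 0.25, 0.5 or 1.0 µmol/L for 12 or 24 h; cells collected, fixed in ice-cold 70% ethanol, treated with buffer containing RNAse A and 0.1% Triton X-100, stained with PI; DNA content analysed by flow cytometry to give percentages of cells in G1, S and G2/M phases.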

[2] = system: MGC-803; assay: Cell cycle arrest in human MGC803 cells assessed as reduction in S phase accumulation at 0.25 to 1 uM by propidium iodide staining-based flow cytometry; assay type: functional; conditions: TDE = time-dependent effect; summary of the method: as §1
[3] = system: MGC-803; assay: Cell cycle arrest in human MGC803 cells assessed as accumulation at G0/G1 phase at 1 uM after 12 hrs by propidium iodide staining-based flow cytometry; assay type: functional; summary of the method: as §1
[4] = system: MGC-803; assay: Cell cycle arrest in human MGC803 cells assessed as accumulation at G0/G1 phase at 0.5 uM after 24 hrs by propidium iodide staining-based flow cytometry; assay type: functional; summary of the method: as §1
[5] = system: MGC-803; assay: Induction of apoptosis in human MGC803 cells assessed as nuclear fragmentation at 0.25 to 1 uM after 12 hrs by Hoechst 33258 staining-based fluorescence microscopy; assay type: functional, cell-based
Summary of the method: (§2)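 MGC-803 cells seeded at 8×10^3 cells/well, treated 12 h at 0, 0.25, 0.5 or 1.0 µmol/L; cells collected, fixed, stained 20 min with Hoechst 33258, washed with PBS; nuclear shrinkage, chromatin condensation, intense fluorescence and fragmentation scored by fluorescence microscopy.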

[6] = system: MGC-803; assay: Cytotoxicity against human MGC803 cells after 72 hrs by MTT assay; assay type: functional, cell-based; conditions: MGC-803, 72 h
[7] = system: MGC-803; assay: Cell cycle arrest in human MGC803 cells assessed as reduction in G1 phase accumulation at 0.25 to 1 uM by propidium iodide staining-based flow cytometry; assay type: functional; conditions: TDE = time-dependent effect; summary of the method: as §1
[8] = system: MGC-803; assay: Cell cycle arrest in human MGC803 cells assessed as accumulation at S phase at 0.5 uM after 24 hrs by propidium iodide staining-based flow cytometry; assay type: functional; summary of the method: as §1
[9] = system: HEK293; assay: Cytotoxicity against human HEK293 cells up to 55 uM after 72 hrs by MTT assay; assay type: cell-based; conditions: hek293, 72 h
Summary of the method: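 HEK293 cells seeded at 5×10^3 per well, grown 24 h at 37°C, then medium replaced with compound-containing medium over a concentration range; 72 h exposure; MTT (5 mg/mL stock) added for 4 h at 37°C, formazan dissolved in DMSO, absorbance read at 570 nm. Triplicate per concentration, experiment repeated three times.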

[10] = system: MGC-803; assay: Cell cycle arrest in human MGC803 cells assessed as accumulation at G0/G1 phase at 0.25 uM after 12 hrs by propidium iodide staining-based flow cytometry; assay type: functional; summary of the method: as §1
[11] = system: MGC-803; assay: Cell cycle arrest in human MGC803 cells assessed as accumulation at S phase at 0.25 uM after 24 hrs by propidium iodide staining-based flow cytometry; assay type: functional; summary of the method: as §1
[12] = system: SMMC-7721; assay: Cytotoxicity against human SMMC7721 cells after 72 hrs by MTT assay; assay type: functional, cell-based; conditions: SMMC-7721, 72 h
[13] = system: MGC-803; assay: Cell cycle arrest in human MGC803 cells assessed as accumulation at G2/M phase at 0.25 uM after 12 hrs by propidium iodide staining-based flow cytometry; assay type: functional; summary of the method: as §1
[14] = system: MGC-803; assay: Cell cycle arrest in human MGC803 cells assessed as accumulation at G2/M phase after 12 to 24 hrs by propidium iodide staining-based flow cytometry; assay type: functional; summary of the method: as §1
[15] = system: MGC-803; assay: Cell cycle arrest in human MGC803 cells assessed as accumulation at S phase at 0.25 uM after 12 hrs by propidium iodide staining-based flow cytometry; assay type: functional; summary of the method: as §1
[16] = system: MGC-803; assay: Induction of apoptosis in human MGC803 cells assessed as nuclear shrinkage at 0.25 to 1 uM after 12 hrs by Hoechst 33258 staining-based fluorescence microscopy; assay type: functional, cell-based; summary of the method: as §2
[17] = system: MGC-803; assay: Cell cycle arrest in human MGC803 cells assessed as accumulation at S phase at 1 uM after 24 hrs by propidium iodide staining-based flow cytometry; assay type: functional; summary of the method: as §1
[18] = system: MGC-803; assay: Induction of apoptosis in human MGC803 cells assessed as chromatin condensation at 0.25 to 1 uM after 12 hrs by Hoechst 33258 staining-based fluorescence microscopy; assay type: functional, cell-based; summary of the method: as §2
[19] = system: MGC-803; assay: Cell cycle arrest in human MGC803 cells assessed as reduction in G1 phase accumulation after 12 to 24 hrs by propidium iodide staining-based flow cytometry; assay type: functional; summary of the method: as §1
[20] = system: MGC-803; assay: Cell cycle arrest in human MGC803 cells assessed as reduction in S phase accumulation after 12 to 24 hrs by propidium iodide staining-based flow cytometry; assay type: functional; summary of the method: as §1
[21] = Cytotoxicity against human EC9706 cells after 72 hrs by MTT assay; assay type: functional, cell-based; conditions: EC9706, 72 h
[22] = system: MGC-803; assay: Cell cycle arrest in human MGC803 cells assessed as accumulation at G2/M phase at 0.25 uM after 24 hrs by propidium iodide staining-based flow cytometry; assay type: functional; summary of the method: as §1
[23] = system: MGC-803; assay: Cell cycle arrest in human MGC803 cells assessed as accumulation at G0/G1 phase at 0.25 uM after 24 hrs by propidium iodide staining-based flow cytometry; assay type: functional; summary of the method: as §1
[24] = system: MGC-803; assay: Cell cycle arrest in human MGC803 cells assessed as accumulation at S phase at 0.5 uM after 12 hrs by propidium iodide staining-based flow cytometry; assay type: functional; summary of the method: as §1
[25] = system: MGC-803; assay: Cell cycle arrest in human MGC803 cells assessed as accumulation at G2/M phase at 0.5 uM after 12 hrs by propidium iodide staining-based flow cytometry; assay type: functional; summary of the method: as §1
[26] = system: MGC-803; assay: Cell cycle arrest in human MGC803 cells assessed as accumulation at G0/G1 phase at 0.5 uM after 12 hrs by propidium iodide staining-based flow cytometry; assay type: functional; summary of the method: as §1
[27] = system: MGC-803; assay: Cell cycle arrest in human MGC803 cells assessed as accumulation at G2/M phase at 0.5 uM after 24 hrs by propidium iodide staining-based flow cytometry; assay type: functional; summary of the method: as §1
[28] = system: MGC-803; assay: Cell cycle arrest in human MGC803 cells assessed as accumulation at G0/G1 phase at 1 uM after 24 hrs by propidium iodide staining-based flow cytometry; assay type: functional; summary of the method: as §1
[29] = system: MGC-803; assay: Cell cycle arrest in human MGC803 cells assessed as accumulation at G2/M phase at 1 uM after 24 hrs by propidium iodide staining-based flow cytometry; assay type: functional; summary of the method: as §1
[30] = system: MCF7; assay: Cytotoxicity against human MCF7 cells after 72 hrs by MTT assay; assay type: functional, cell-based; conditions: MCF7, 72 h
[31] = system: MGC-803; assay: Cell cycle arrest in human MGC803 cells assessed as accumulation at G2/M phase at 0.25 to 1 uM by propidium iodide staining-based flow cytometry; assay type: functional; conditions: TDE = time-dependent effect; summary of the method: as §1
[32] = system: MGC-803; assay: Cell cycle arrest in human MGC803 cells assessed as accumulation at S phase at 1 uM after 12 hrs by propidium iodide staining-based flow cytometry; assay type: functional; summary of the method: as §1

CC(C)NC(=O)N1CCN(C(=S)SCc2cn(Cc3ccccc3F)nn2)CC1
Activity [1]: 59.86% | Activity [2]: tde | Activity [3]: 6.02% | Activity [4]: 10.9% | Activity [5]: Active | IC50 [6]: 1.62 µM | Activity [7]: tde | Activity [8]: 17.4% | Activity [9]: Non-toxic | Activity [10]: 38.7% | Activity [11]: 35.96% | IC50 [12]: 7.13 µM | Activity [13]: 21.86% | Activity [14]: Dose-dependent effect | Activity [15]: 39.06% | Activity [16]: Active | Activity [17]: 15.66% | Activity [18]: Active | Activity [19]: Dose-dependent effect | Activity [20]: Dose-dependent effect | IC50 [21]: 20.8 µM | Activity [22]: 32.93% | Activity [23]: 31.47% | Activity [24]: 26.26% | Activity [25]: 50.35% | Activity [26]: 19.1% | Activity [27]: 68.71% | Activity [28]: 2.99% | Activity [29]: 74.95% | IC50 [30]: 1.86 µM | Activity [31]: tde | Activity [32]: 39.11%
